# This is a sample that favours compounds with a hit; in the whole collection about 3.5% have one here.
# RGS4 inh = human RGS4 inhibition; B-score at 10 µM; 310,000 compounds, 0.45% hits; P49798; HEK293 M3R/RGS4 inducible, Fluo-4 calcium flux; stronger effect = higher value; triggered by carbachol at its EC20; AID 463165;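 active means B-score, a plate-corrected calcium signal, over three deviations above library mean, with baseline fluorescence within five deviations of library mean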;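 further: RGS4 expression induced by doxycycline in cells with stable M3 receptor; B-score is computed from the integrated fluorescence ratio over baseline after carbachol; higher B-score means a larger calcium signal and so more RGS4 inhibition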
# Target sequence (P49798 whole entry, looked up): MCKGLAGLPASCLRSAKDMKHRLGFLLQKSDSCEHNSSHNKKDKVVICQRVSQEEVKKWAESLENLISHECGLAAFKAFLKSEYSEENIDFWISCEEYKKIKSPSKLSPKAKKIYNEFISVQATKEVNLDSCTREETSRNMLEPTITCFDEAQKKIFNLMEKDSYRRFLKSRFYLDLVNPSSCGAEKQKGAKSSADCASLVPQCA
# MrgX1 agonist = agonists of human MrgX1 receptor; Q96LB2; MrgX1-HEK293 cells, Fluo-4 calcium fluorescence, agonist mode; stronger effect = higher value; 310,000 compounds, 0.44% hits; B-score at 10 µM; AID 588627;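 active means calcium response B-score plate-corrected fluorescence ratio at least 3 library SD, with starting fluorescence B-score inside 5 SD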
# Target sequence (Q96LB2 whole entry, looked up): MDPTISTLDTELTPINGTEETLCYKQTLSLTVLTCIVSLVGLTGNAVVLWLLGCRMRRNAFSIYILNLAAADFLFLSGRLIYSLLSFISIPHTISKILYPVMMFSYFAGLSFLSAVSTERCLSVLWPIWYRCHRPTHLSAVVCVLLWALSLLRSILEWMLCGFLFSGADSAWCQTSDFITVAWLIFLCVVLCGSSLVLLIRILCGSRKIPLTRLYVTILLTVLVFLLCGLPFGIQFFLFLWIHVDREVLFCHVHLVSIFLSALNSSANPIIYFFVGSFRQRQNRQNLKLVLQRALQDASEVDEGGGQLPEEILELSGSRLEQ
#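 Material: MrgX1-expressing HEK293 cells; input: 15,000 cells per well; doses: test compound given as first of three sequential additions; schedule: overnight plating before 1 h dye loading; technique: Fluo-4 NW calcium-flux fluorescence, kinetic read; evaluation: baseline-normalised fluorescence change ratio, B-scored; control set: plate-wise positive and negative controls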
# MrgX1 allo act = allosterically activates human MrgX1 receptor signaling. Q96LB2. MrgX1-HEK293, Fluo-4 calcium flux, FDSS; stronger effect = higher value. B-score at 10 µM. 310,000 compounds, 0.63% hits. AID 588675;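 active means plate-corrected calcium response at least 3 library SD above typical, normal starting fluorescence, not activating the receptor alone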;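 further: compound read alongside a low EC10 to EC30 dose of BAM8-22 agonist; peak minus trough fluorescence over baseline measured at the second addition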
# RGS4 act = potentiators or activators of RGS4; AID 463111; HEK293 M3R/inducible RGS4, carbachol calcium flux Fluo4; stronger effect = lower value; B-score at 10 µM; 310,000 compounds, 0.92% hits;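 active means B-score of the integrated calcium signal more than 4 SD below the library mean, with starting fluorescence not abnormally high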;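 further: negative B-score means reduced calcium response which marks RGS4 activation or potentiation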
#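 Material: M3R-expressing HEK293 line, RGS4 induced by doxycycline | Schedule: Overnight RGS4 induction, 30 min dye load 37 °C, 20 min compound RT | Measured by: Fluo4 fluorescence kinetic imaging of calcium | Read-out: Integrated calcium ratio converted to B score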
# MrgX1 antagonist = blocks BAM8-22 activation of human MrgX1 receptor; Q96LB2; 310,000 compounds, 1.3% hits; MRGX1-HEK293 calcium flux, Fluo-4, BAM8-22 antagonism; stronger effect = lower value; B-score at 10 µM; AID 588676;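 active means calcium-response B-score plate-corrected more than 3 library SD below zero, starting fluorescence within 5 deviations, no agonist response on first addition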;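 further: peak minus trough fluorescence over baseline after final BAM8-22 challenge near maximal dose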
# RGS4 activ val = RGS4 activation, validation assay. 1,100 compounds, 89% hits. inhibition, % at 10 µM. HEK293 M3R/RGS4 inducible, carbachol calcium flux Fluo4. AID 602282. shares compounds with RGS4 act;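 active means inhibition above 3 SD of the buffer control wells, cut at about 41% in these data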;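 further: signal is the integrated peak-minus-minimum Fluo4 fluorescence over baseline ratio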
# RGS4 act ctr = RGS4 activator counter-screen hit in non-induced cells | HEK293 M3R non-induced RGS4, Fluo4 calcium flux; after carbachol challenge at its EC90 | 1,100 compounds, 82% hits | inhibition, % at 10 µM | shares compounds with RGS4 act | AID 602283;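 active means inhibition exceeding 3 SD of buffer-only control wells, cut at about 26% in these data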;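 further: percent drop in integrated peak-minus-baseline over baseline Fluo4 ratio after carbachol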
# Numbers stand for hits; . = inactive; / = no result given.
SMILES,RGS4 inh,MrgX1 agonist,MrgX1 allo act,RGS4 act,MrgX1 antagonist,RGS4 activ val,RGS4 act ctr
Cc1cc(N2CCCCC2)nc2ccccc12,.,.,.,.,.,/,/
O=C1Nc2ccccc2/C1=C/c1cccnc1,.,.,.,.,.,/,/
O=C(c1ccc(Br)cc1)N(Cc1ccco1)C1CCS(=O)(=O)C1 (stereo not given),.,.,.,.,.,/,/
CCOC(=O)N1CCC(=NNc2ccnc3cc(Cl)ccc23)CC1,.,.,.,.,.,/,/
C/C(=N\NC(=O)c1cccc(S(=O)(=O)Nc2ccccc2Cl)c1)c1ccco1,.,.,.,.,.,/,/
O=C(C[n+]1ccccc1)N1c2ccccc2Sc2ccccc21,.,.,.,-12,.,93,96
CCOc1ccc2oc(C(=O)N3CCN(c4ccccc4OCC)CC3)c(C)c2c1,.,.,.,-10,.,92,79
C=CCc1cc(OC)ccc1OCCOCCN1CCc2ccccc2C1,.,.,.,.,.,/,/
CCCc1cc(C(=O)Nc2ccc(C(=O)c3ccccc3)cc2)n(C)n1,.,.,.,.,.,/,/
CC12CNCC(C)(CN(C(c3ccccc3)c3ccccc3)C1)C2,.,.,.,-7.7,.,66,27
CCc1nonc1NC(=O)COc1cc(C)c(Cl)c(C)c1,.,.,.,.,.,/,/
Clc1ccc(Nc2ccc(NCc3ccccc3)nn2)cc1,.,.,.,-7.6,.,.,.
CC(=O)N1CCN(C(=O)c2ccc(OC3CCN(CCc4ccccc4)CC3)cc2)CC1,.,.,.,.,.,/,/
CN(C)S(=O)(=O)c1cccc(NC(=O)COC(=O)c2cccn2C)c1,.,.,.,.,.,/,/
O=C(O)c1cccc(Cn2c(Cl)c(/C=N/NC(=O)c3ccco3)sc2=O)c1,.,.,.,.,.,/,/
O=C(CN1CCN(Cc2ccccc2F)CC1)Nc1ccccc1Cl,.,.,.,.,.,/,/
C[C@]12C(=O)N(c3ccc(Br)cc3)C(=O)N1[C@@H]1c3ccccc3OC[C@@H]1[C@H]2c1ccccc1,.,.,.,.,.,/,/
CNCCCCOc1ccccc1-c1ccccc1,.,.,.,-8.8,.,85,84
Cc1cc(NC2CCCC2)n2ncc(-c3ccccc3)c2n1,.,.,.,.,.,/,/
CCN(CC#CCC(O)(c1ccccc1)c1ccccc1)C(C)C,.,.,.,-8.3,.,79,30
CCOc1ccc(S(=O)(=O)NC(C)(C)C)cc1-c1nc2c(C(C)(C)C)nn(C)c2c(=O)[nH]1,.,.,.,-10,.,76,46
COc1ccc(C(=O)N/N=C/c2ccc3cccc(OCc4ccccc4)c3n2)cc1,.,.,.,-11,.,91,47
CC(C)c1ccc(CN2CCC(Oc3ccc(C(=O)N4CCCC4)cc3)CC2)cc1,.,.,.,-9.1,.,92,63
CC1CCN(CCCCOc2ccc(C(C)(C)C)cc2)CC1,.,.,.,-9.6,.,93,60
Cc1cc(C)c(S(=O)(=O)N2CCN(C(=O)CN3C(=O)NC4(CCCC4)C3=O)CC2)c(C)c1,.,.,.,.,.,/,/
SMILES,RGS4 inh,MrgX1 agonist,MrgX1 allo act,RGS4 act,MrgX1 antagonist,RGS4 activ val,RGS4 act ctr
Cc1cc(Cl)c2oc(C(=O)N(C)CCc3cnn(C)c3)c(C)c2c1,.,.,.,.,.,/,/
CSc1nsc(SC)c1C(=O)Nc1ccc(C(C)(C)C)cc1,.,.,.,-11,.,93,79
O=C(CN1CCN(CCOCCO)CC1)N1c2ccccc2Sc2ccc(Cl)cc21,.,.,.,-9.1,.,88,64
Cc1ccc(S(=O)(=O)N2CCCCC2CCNC(=O)C(=O)Nc2ccccc2F)cc1 (stereo not given),.,.,.,.,.,/,/
Cc1ccn(S(=O)(=O)c2ccc(C(C)(C)C)cc2)n1,.,.,.,-7.8,.,92,26
COc1ccc(C(=O)Nc2cc(OC)c(Cl)cc2Cl)cc1,.,.,.,.,.,/,/
Cc1cc2c(c(SCC(=O)N(C)c3ccccc3)n1)C(=O)OC2,.,.,.,.,.,/,/
O=C(COc1ccccc1)Nc1ccccc1N1CCN(c2ccc(F)cc2)CC1,.,.,.,-9.1,.,61,.
CSc1nc(NCCCO)c2c3c(sc2n1)CN(C)CC3,.,.,.,-7.8,.,.,.
COc1ccc(-c2oc3ncnc(NCCN4CCOCC4)c3c2-c2ccc(OC)cc2)cc1,.,.,.,-9.8,.,88,70
COc1ccccc1C(=O)Nc1nnc(S(=O)(=O)N(C)Cc2ccccc2)s1,.,.,.,-8.9,.,89,52
CCOC(=O)COc1cc([N+](=O)[O-])cc2cccnc12,.,.,.,.,.,/,/
Cc1cc(=O)[nH]c(N/N=C/c2ccco2)n1,.,.,.,.,.,/,/
CC(=O)N/N=c1\sc2ccccc2n1C,.,.,.,.,.,/,/
Cc1cc(C(=O)OCc2nnc(-c3ccccc3)o2)c(C)n1-c1ccccc1,.,.,.,-8.9,.,94,85
Cn1cc(Cl)c(C(=O)OCC(=O)Nc2ccc(S(N)(=O)=O)cc2)n1,.,/,/,.,/,/,/
CC(NC(=O)COc1ccc(N(C)S(=O)(=O)c2ccccc2)cc1)c1ccccc1 (stereo not given),.,.,.,.,.,/,/
C=CCn1c[n+](CC(=O)c2ccc(Br)s2)c2ccccc21,.,.,.,.,.,/,/
C/C(=N\NC(=O)C1(C)CC1(Br)Br)c1cccc(NC(=O)c2ccc(C)o2)c1 (stereo not given),.,.,7,-12,.,92,81
Cc1ccc(CS(=O)Cc2ccc(C(=O)NCCc3ccccc3)o2)cc1 (stereo not given),.,.,.,.,.,/,/
CC(C)c1ccc(OCC(=O)NC(C)c2ccccc2)cc1 (stereo not given),.,.,.,.,.,/,/
COC(=O)NC(=S)Nc1ccc(Oc2ccc(Cl)cc2Cl)c(Cl)c1,.,.,.,-7.8,.,92,70
COc1ccc(-c2cc(-c3nnc(COC(=O)c4ccc(O)cc4)o3)c3ccccc3n2)cc1OC,.,.,.,-7.7,.,62,.
CS/C(=N\S(=O)(=O)c1ccccc1)c1ccccc1,.,.,.,.,.,/,/
COc1ccc(C2(C)NC(=O)N(CC3CCCCC3)C2=O)cc1 (stereo not given),.,.,.,.,.,/,/
Brc1cccc(OCCCCN2CCCCC2)c1,.,.,.,-8.6,.,92,66

# From PubChem
